Results from ChEMBL document CHEMBL4229382, “Phenylthiazoles with tert-Butyl side chain: Metabolically stable with anti-biofilm activity” (Eur J Med Chem, 2018).
Values after ≈ are worked out from the molar mass of the structure shown. Active and inactive are the calls of the source. No cut-off for these calls is given here.

What was measured:
Staphylococcus aureus [1] = experiment: Antibacterial activity against methicillin-resistant Staphylococcus aureus NRS123 USA400 after 18 hrs by broth microdilution assay; type: functional; conditions: NRS123 USA400, 18 h
In short: (§1)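 Broth microdilution: inoculum from 0.5 McFarland suspension diluted to about 5 × 10^5 CFU/mL. Media were cation-adjusted Mueller-Hinton broth for staphylococci, brain heart infusion for E. faecium, and tryptone soya broth for E. faecalis, S. pneumoniae and L. monocytogenes.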

[2] = tested on: Staphylococcus epidermidis; experiment: Antibacterial activity against methicillin-resistant Staphylococcus epidermidis NRS101 after 18 hrs by broth microdilution assay; type: functional; conditions: NRS101, 18 h; in short: as §1
Staphylococcus aureus [3] = experiment: Antibacterial activity against methicillin-resistant Staphylococcus aureus NRS119 after 18 hrs by broth microdilution assay; type: functional; conditions: NRS119, 18 h; in short: as §1
Staphylococcus aureus [4] = experiment: Bactericidal activity against methicillin-resistant Staphylococcus aureus NRS386 incubated fo 18 hrs followed by re-plating on tryptic soy agar plates at 37 degC for 18 hrs by broth microdilution assay; type: functional; conditions: NRS386, 18 h
Listeria monocytogenes [5] = experiment: Bactericidal activity against Listeria monocytogenes ATCC 19111 incubated fo 18 hrs followed by re-plating on tryptic soy agar plates at 37 degC for 18 hrs by broth microdilution assay; type: functional; conditions: ATCC 19111, 18 h
Staphylococcus aureus [6] = experiment: Bactericidal activity against methicillin-sensitive Staphylococcus aureus NRS107 incubated fo 18 hrs followed by re-plating on tryptic soy agar plates at 37 degC for 18 hrs by broth microdilution assay; type: functional; conditions: NRS107, 18 h
Staphylococcus aureus [7] = experiment: Inhibition of biofilm formation in methicillin-resistant Staphylococcus aureus NRS384 USA300 at 1 time MIC after 24 hrs by crystal violet staining-based spectrophotometric analysis relative to control; parameters: scale not given: the % may be the effect or the level left
Staphylococcus aureus [8] = experiment: Antibacterial activity against methicillin-resistant Staphylococcus aureus NRS386 after 18 hrs by broth microdilution assay; type: functional; conditions: NRS386, 18 h; in short: as §1
Caco-2 = experiment: Cytotoxicity against human Caco2 cells at 32 ug/ml after 2 hrs by MTS assay; type: cell-based; conditions: caco-2, 2 h
In short: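 Caco-2 cells grown in DMEM with 20% FBS, non-essential amino acids and penicillin-streptomycin, 37 °C, 5% CO2; exposed in triplicate to compounds (16, 32, 64 µg/mL) for 2 h; MTS added, 4 h further incubation, OD490 read; viability as percent of DMSO-treated controls; two independent experiments.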

Staphylococcus aureus [9] = experiment: Inhibition of biofilm formation in methicillin-resistant Staphylococcus aureus NRS384 USA300 at 2 times MIC after 24 hrs by crystal violet staining-based spectrophotometric analysis relative to control; parameters: scale not given: the % may be the effect or the level left
[10] = tested on: Staphylococcus epidermidis; experiment: Bactericidal activity against methicillin-resistant Staphylococcus epidermidis NRS101 incubated fo 18 hrs followed by re-plating on tryptic soy agar plates at 37 degC for 18 hrs by broth microdilution assay; type: functional; conditions: NRS101, 18 h
Staphylococcus aureus [11] = experiment: Antibacterial activity against methicillin-resistant Staphylococcus aureus 2658 RCMB after 18 hrs by broth microdilution assay; type: functional; in short: as §1
Staphylococcus aureus [12] = experiment: Antibacterial activity against methicillin-sensitive Staphylococcus aureus NRS107 after 18 hrs by broth microdilution assay; type: functional; conditions: NRS107, 18 h; in short: as §1
Staphylococcus aureus [13] = experiment: Bactericidal activity against methicillin-resistant Staphylococcus aureus NRS384 USA300 incubated fo 18 hrs followed by re-plating on tryptic soy agar plates at 37 degC for 18 hrs by broth microdilution assay; type: functional; conditions: NRS384 USA300, 18 h
Staphylococcus aureus [14] = experiment: Bactericidal activity against methicillin-sensitive Staphylococcus aureus ATCC 6538 incubated fo 18 hrs followed by re-plating on tryptic soy agar plates at 37 degC for 18 hrs by broth microdilution assay; type: functional; conditions: ATCC 6538, 18 h
Staphylococcus aureus [15] = experiment: Antibacterial activity against methicillin-sensitive Staphylococcus aureus ATCC 6538 after 18 hrs by broth microdilution assay; type: functional; conditions: ATCC 6538, 18 h; in short: as §1
Staphylococcus aureus [16] = experiment: Bactericidal activity against vancomycin-resistant Staphylococcus aureus VRS12 incubated fo 18 hrs followed by re-plating on tryptic soy agar plates at 37 degC for 18 hrs by broth microdilution assay; type: functional; conditions: VRS12, 18 h
Staphylococcus aureus [17] = experiment: Bactericidal activity against vancomycin-resistant Staphylococcus aureus VRS10 incubated fo 18 hrs followed by re-plating on tryptic soy agar plates at 37 degC for 18 hrs by broth microdilution assay; type: functional; conditions: VRS10, 18 h
Staphylococcus aureus [18] = experiment: Antibacterial activity against methicillin-resistant Staphylococcus aureus NRS123 USA400 assessed as reduction in bacterial growth after 2 to 4 hrs by time kill assay; type: functional, organism-based
In short: (§2)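 Samples taken at 0, 2, 4, 6, 8, 12 and 24 h were serially diluted in PBS, plated on TSA and incubated ≥18 h for viable CFU/mL. DMSO was the negative control; two independent experiments.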

Staphylococcus aureus [19] = experiment: Antibacterial activity against methicillin-resistant Staphylococcus aureus NRS385 after 18 hrs by broth microdilution assay; type: functional; conditions: NRS385, 18 h; in short: as §1
Staphylococcus aureus [20] = experiment: Bactericidal activity against methicillin-resistant Staphylococcus aureus NRS385 incubated fo 18 hrs followed by re-plating on tryptic soy agar plates at 37 degC for 18 hrs by broth microdilution assay; type: functional; conditions: NRS385, 18 h
Staphylococcus aureus [21] = experiment: Antibacterial activity against vancomycin-resistant Staphylococcus aureus VRS10 after 18 hrs by broth microdilution assay; type: functional; conditions: VRS10, 18 h; in short: as §1
Enterococcus faecium [22] = experiment: Antibacterial activity against vancomycin-resistant Enterococcus faecium ATCC 700221 after 18 hrs by broth microdilution assay; type: functional; conditions: ATCC 700221, 18 h; in short: as §1
Staphylococcus aureus [23] = experiment: Antibacterial activity against methicillin-resistant Staphylococcus aureus NRS384 USA300 after 18 hrs by broth microdilution assay; type: functional; conditions: NRS384 USA300, 18 h; in short: as §1
Staphylococcus aureus [24] = experiment: Bactericidal activity against methicillin-resistant Staphylococcus aureus NRS119 incubated fo 18 hrs followed by re-plating on tryptic soy agar plates at 37 degC for 18 hrs by broth microdilution assay; type: functional; conditions: NRS119, 18 h
Staphylococcus aureus [25] = experiment: Bactericidal activity against methicillin-resistant Staphylococcus aureus NRS123 USA400 incubated fo 18 hrs followed by re-plating on tryptic soy agar plates at 37 degC for 18 hrs by broth microdilution assay; type: functional; conditions: NRS123 USA400, 18 h
Listeria monocytogenes [26] = experiment: Antibacterial activity against Listeria monocytogenes ATCC 19111 after 18 hrs by broth microdilution assay; type: functional; conditions: ATCC 19111, 18 h
Staphylococcus aureus [27] = experiment: Inhibition of biofilm formation in methicillin-resistant Staphylococcus aureus NRS384 USA300 after 24 hrs by crystal violet staining-based spectrophotometric analysis
Staphylococcus aureus [28] = experiment: Antibacterial activity against vancomycin-resistant Staphylococcus aureus VRS12 after 18 hrs by broth microdilution assay; type: functional; conditions: VRS12, 18 h; in short: as §1
Enterococcus faecalis [29] = experiment: Antibacterial activity against vancomycin-resistant Enterococcus faecalis ATCC 51299 after 18 hrs by broth microdilution assay; type: functional; conditions: ATCC 51299, 18 h; in short: as §1
Enterococcus faecium [30] = experiment: Bactericidal activity against vancomycin-resistant Enterococcus faecium ATCC 700221 incubated fo 18 hrs followed by re-plating on tryptic soy agar plates at 37 degC for 18 hrs by broth microdilution assay; conditions: ATCC 700221, 18 h
Enterococcus faecalis [31] = experiment: Bactericidal activity against vancomycin-resistant Enterococcus faecalis ATCC 51299 incubated fo 18 hrs followed by re-plating on tryptic soy agar plates at 37 degC for 18 hrs by broth microdilution assay; type: functional; conditions: ATCC 51299, 18 h
Streptococcus pneumoniae [32] = experiment: Antibacterial activity against cephalosporin-resistant Streptococcus pneumoniae ATCC 51916 after 18 hrs by broth microdilution assay; type: functional; conditions: ATCC 51916, 18 h; in short: as §1
Listeria monocytogenes [33] = experiment: Selectivity ratio of MBC to MIC for Listeria monocytogenes ATCC 19111; type: functional
Staphylococcus aureus [34] = experiment: Antibacterial activity against methicillin-resistant Staphylococcus aureus NRS123 USA400 assessed as reduction in bacterial burden within 6 hrs by time kill assay; type: functional; in short: as §2
Streptococcus pneumoniae [35] = experiment: Bactericidal activity against cephalosporin-resistant Streptococcus pneumoniae ATCC 51916 incubated fo 18 hrs followed by re-plating on tryptic soy agar plates at 37 degC for 18 hrs by broth microdilution assay; type: functional; conditions: ATCC 51916, 18 h
Streptococcus pneumoniae [36] = experiment: Antibacterial activity against methicillin-resistant Streptococcus pneumoniae ATCC 700677 after 18 hrs by broth microdilution assay; type: functional; conditions: ATCC 700677, 18 h; in short: as §1
Streptococcus pneumoniae [37] = experiment: Bactericidal activity against methicillin-resistant Streptococcus pneumoniae ATCC 700677 incubated fo 18 hrs followed by re-plating on tryptic soy agar plates at 37 degC for 18 hrs by broth microdilution assay; type: functional; conditions: ATCC 700677, 18 h

SMILES	MIC (Staphylococcus aureus [1]) [µg/mL]	MIC [2] [µg/mL]	MIC (Staphylococcus aureus [3]) [µg/mL]	MBC (Staphylococcus aureus [4]) [µg/mL]	MBC (Staphylococcus aureus [6]) [µg/mL]	Activity (Staphylococcus aureus [7]) [%]	MIC (Staphylococcus aureus [8]) [µg/mL]	Activity (Caco-2)	Activity (Staphylococcus aureus [9]) [%]	MBC [10] [µg/mL]	MIC (Staphylococcus aureus [11]) [µg/mL]	MIC (Staphylococcus aureus [12]) [µg/mL]	MBC (Staphylococcus aureus [13]) [µg/mL]	MBC (Staphylococcus aureus [14]) [µg/mL]	MIC (Staphylococcus aureus [15]) [µg/mL]	MBC (Staphylococcus aureus [16]) [µg/mL]	MBC (Staphylococcus aureus [17]) [µg/mL]	MIC (Staphylococcus aureus [19]) [µg/mL]	MBC (Staphylococcus aureus [20]) [µg/mL]	MIC (Staphylococcus aureus [21]) [µg/mL]	further results
Cc1nc(-c2ccc(C(C)(C)C)cc2)sc1-c1ccnc(NC(=N)N(C)C)n1	8 (≈ 20.3 µM)	8 (≈ 20.3 µM)	8 (≈ 20.3 µM)	8 (≈ 20.3 µM)	8 (≈ 20.3 µM)	35.5	8 (≈ 20.3 µM)	Toxic	48.2	8 (≈ 20.3 µM)	1.17 (≈ 2.97 µM)	8 (≈ 20.3 µM)	8 (≈ 20.3 µM)	8 (≈ 20.3 µM)	8 (≈ 20.3 µM)	8 (≈ 20.3 µM)	8 (≈ 20.3 µM)	8 (≈ 20.3 µM)	8 (≈ 20.3 µM)	8 (≈ 20.3 µM)	MBC (Listeria monocytogenes [5]): 8 µg/mL (≈ 20.3 µM); Activity (Staphylococcus aureus [18]): Active; MIC (Enterococcus faecium [22]): 8 µg/mL (≈ 20.3 µM); MIC (Staphylococcus aureus [23]): 8 µg/mL (≈ 20.3 µM); MBC (Staphylococcus aureus [24]): 8 µg/mL (≈ 20.3 µM); MBC (Staphylococcus aureus [25]): 8 µg/mL (≈ 20.3 µM); MIC (Listeria monocytogenes [26]): 8 µg/mL (≈ 20.3 µM); inhibition (Staphylococcus aureus [27]): Dose-dependent effect; MIC (Staphylococcus aureus [28]): 8 µg/mL (≈ 20.3 µM); MIC (Enterococcus faecalis [29]): 8 µg/mL (≈ 20.3 µM); MBC (Enterococcus faecium [30]): 16 µg/mL (≈ 40.6 µM)
Cc1nc(-c2ccc(C(C)(C)C)cc2)sc1-c1ccnc(NC(=N)c2ccccn2)n1	2 (≈ 4.67 µM)	64 (≈ 149 µM)	4 (≈ 9.33 µM)	2 (≈ 4.67 µM)	> 64	44	2 (≈ 4.67 µM)	Toxic	49	> 64	0.78 (≈ 1.82 µM)	64 (≈ 149 µM)	4 (≈ 9.33 µM)	4 (≈ 9.33 µM)	2 (≈ 4.67 µM)	4 (≈ 9.33 µM)	4 (≈ 9.33 µM)	4 (≈ 9.33 µM)	4 (≈ 9.33 µM)	2 (≈ 4.67 µM)	MBC (Enterococcus faecalis [31]): > 64 µg/mL; MIC (Streptococcus pneumoniae [32]): 4 µg/mL (≈ 9.33 µM); Ratio (Listeria monocytogenes [33]): >3; Activity (Staphylococcus aureus [34]): 3 log10CFU/ml; MBC (Streptococcus pneumoniae [35]): 4 µg/mL (≈ 9.33 µM); MIC (Streptococcus pneumoniae [36]): 8 µg/mL (≈ 18.7 µM); MIC (Enterococcus faecium [22]): 4 µg/mL (≈ 9.33 µM); MIC (Staphylococcus aureus [23]): 4 µg/mL (≈ 9.33 µM); MBC (Staphylococcus aureus [24]): 4 µg/mL (≈ 9.33 µM); MBC (Streptococcus pneumoniae [37]): 8 µg/mL (≈ 18.7 µM); MBC (Staphylococcus aureus [25]): 2 µg/mL (≈ 4.67 µM); MIC (Listeria monocytogenes [26]): 2 µg/mL (≈ 4.67 µM); inhibition (Staphylococcus aureus [27]): Dose-dependent effect; MIC (Staphylococcus aureus [28]): 4 µg/mL (≈ 9.33 µM); MIC (Enterococcus faecalis [29]): 64 µg/mL (≈ 149 µM); MBC (Enterococcus faecium [30]): 32 µg/mL (≈ 74.7 µM)
